The subject of assay [1] is Mus musculus. As to the kind of experiment: Anticonvulsant activity against maximal electroshock-induced seizures in mouse at >100 to 300 mg/kg, ip. Format: functional, organism-based. The arrangement: dose 300 mg/kg. In general terms: In the maximal electroshock model the usual endpoint is tonic extension of the hind limbs.
For assay [2], the system named is Staphylococcus aureus. Kind of assay: Antibacterial activity against methicillin-resistant Staphylococcus aureus clinical isolate after 18 hrs by NCCLS M7-A4 method. The class given is functional. A digest of the protocol:
(§1)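 Test compounds dissolved in 80% DMSO in water. Clinical isolates came from a MRSA reference laboratory culture collection. Final inoculum 10^7 CFU/ml, incubated 35 °C for 18 h. MIC taken as the lowest concentration completely inhibiting growth. Reference strains S. aureus ATCC 25923, S. epidermidis ATCC 12228 and E. faecalis ATCC 29212 served as test controls.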

For assay [3], the system named is Haemophilus influenzae. Kind of assay: Antibacterial activity against Haemophilus influenzae ATCC 49247 after 18 hrs by NCCLS M7-A4 method. Format: functional, organism-based. A digest of the protocol: (§2)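 Agar dilution on Mueller–Hinton agar with 5% sheep blood, per NCCLS/CLSI. Compounds were dissolved in 80% DMSO in water and tested over 0.12–16. Incubation was 35 °C for 18 h. MIC was read as the lowest concentration completely inhibiting growth. Line 4 used clinical isolates (n = 7 for H. influenzae).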

Assay [4] has as its system Haemophilus influenzae. As to the kind of experiment: Antibacterial activity against Haemophilus influenzae clinical isolate after 18 hrs by NCCLS M7-A4 method. The class given is functional. A digest of the protocol:
as §2

Assay [5] relates to Enterococcus. As to the kind of experiment: Antibacterial activity against vancomycin-sensitive Enterococcus clinical isolate after 18 hrs by NCCLS M7-A4 method. The class given is functional. A digest of the protocol: as §1
Assay [6] concerns Staphylococcus. As to the kind of experiment: Antibacterial activity against methicillin-sensitive coagulase-negative Staphylococcus clinical isolate after 18 hrs by NCCLS M7-A4 method. The class given is functional. A digest of the protocol: as §1
Assay [7] has as its system Staphylococcus epidermidis. Kind of assay: Antibacterial activity against Staphylococcus epidermidis ATCC 12228 after 18 hrs by NCCLS M7-A4 method. The class given is functional, organism-based. A digest of the protocol:
(§3)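 Agar dilution on Mueller–Hinton agar, following NCCLS (now CLSI) guidance. Test compounds were dissolved in 80% DMSO in water and tested at 0.12 to 16. Plates were incubated at 35 °C for 18 h. The MIC was the lowest concentration giving complete growth inhibition.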

The subject of assay [8] is Enterococcus. As to the kind of experiment: Antibacterial activity against vancomycin-resistant Enterococcus clinical isolate after 18 hrs by NCCLS M7-A4 method. Format: functional. A digest of the protocol:
as §1

Assay [9] concerns Staphylococcus. As to the kind of experiment: Antibacterial activity against methicillin-resistant coagulase-negative Staphylococcus clinical isolate after 18 hrs by NCCLS M7-A4 method. The class given is functional. The essentials: as §1
In assay [10] the test system is Staphylococcus aureus. As to the kind of experiment: Antibacterial activity against methicillin-susceptible Staphylococcus aureus clinical isolate after 18 hrs by NCCLS M7-A4 method. Format: functional. The essentials: as §1
Assay [11] concerns Streptococcus pneumoniae. Kind of assay: Antibacterial activity against Streptococcus pneumoniae clinical isolate after 18 hrs by NCCLS M7-A4 method. The class given is functional. A digest of the protocol:
as §2

Assay [12] relates to Enterococcus faecalis. Kind of assay: Antibacterial activity against Enterococcus faecalis ATCC 29212 after 18 hrs by NCCLS M7-A4 method. Format: functional, organism-based. A digest of the protocol: as §3
The subject of assay [13] is Staphylococcus aureus. Kind of assay: Antibacterial activity against Staphylococcus aureus ATCC 25923 after 18 hrs by NCCLS M7-A4 method. Format: functional, organism-based. A digest of the protocol:
as §3

The test system of assay [14] is Escherichia coli. Kind of assay: Antibacterial activity against Escherichia coli ATCC 25922 after 18 hrs by NCCLS M7-A4 method. The class given is functional, organism-based. A digest of the protocol:
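Reference E. coli strain tested by NCCLS/CLSI agar dilution. Compounds were in 80% DMSO in water over a 0.12–16 dilution range, incubated at 35 °C for 18 h.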

The subject of assay [15] is Mus musculus. Kind of assay: Anticonvulsant activity against subcutaneous pentylenetetrazole-induced seizures in mouse at >100 to 300 mg/kg, ip. Further details: dose 300 mg/kg. The class given is functional, organism-based.

Values after ≈ are worked out from the molar mass of the structure shown. Active and inactive are the calls of the source. The rule behind the calls is not given here. A value given as a limit tells only on which side of the number the result lay.

Consider `CCOC(=O)C1C(=O)C=C(N2CCCC2)CC1c1ccccc1` (centres undefined), for which, in assay [1], the outcome was Active.

Consider `O=C1O[C@@H](Cn2ccnn2)CN1c1ccc(N2CCOCC2)c(F)c1`, for which the MIC in assay [2] amounted to 0.5 µg/mL (≈ 1.44 µM); in assay [4] it was 32 µg/mL (≈ 92.1 µM); in assay [5], 0.5 µg/mL (≈ 1.44 µM); in [6] it was 1 µg/mL (≈ 2.88 µM); in [8] it was 0.5 µg/mL (≈ 1.44 µM); in assay [9], 0.5 µg/mL (≈ 1.44 µM). The MIC in assay [10] and in [11] was 0.5 µg/mL (≈ 1.44 µM) throughout. Further, the result in assay [3], in assay [7], in assay [12], in assay [13] and in [14] was inactive.

On to `COC(=O)C1C(=O)C=C(Nc2ccccc2)CC1c1ccccc1` (centres undefined), for which the result in assay [15] was Active.

With `CCOC(=O)C1C(=O)C=C(Nc2ccc(Cl)cc2)CC1c1ccccc1` (centres undefined), in [1], the result was Active.

`CN[C@H](CC(C)C)C(=O)N[C@H]1C(=O)N[C@@H](CC(N)=O)C(=O)N[C@H]2C(=O)N[C@H]3C(=O)N[C@H](C(=O)N[C@H](C(=O)O)c4cc(O)cc(O)c4-c4cc3ccc4O)[C@H](O)c3ccc(c(Cl)c3)Oc3cc2cc(c3O[C@@H]2O[C@H](CO)[C@@H](O)[C@H](O)[C@H]2O[C@H]2C[C@](C)(N)[C@H](O)[C@H](C)O2)Oc2ccc(cc2Cl)[C@H]1O` [VANCOMYCIN]: the result in assay [3], in assay [7], in assay [12], in assay [13] and in [14] was inactive. Besides, the MIC in [4] is > 32 µg/mL; in assay [5], 1 µg/mL (≈ 0.69 µM); in [6], 1 µg/mL (≈ 0.69 µM); in assay [8], 8 µg/mL (≈ 5.52 µM); in [9], 2 µg/mL (≈ 1.38 µM); in assay [11], 0.25 µg/mL (≈ 0.173 µM).

Regarding `CCOC(=O)C1C(=O)C=C(N2CCOCC2)CC1C` (centres undefined), in assay [15], the result was Active.

For the compound `CC(=O)NC[C@H]1CN(c2ccc(N3CCOCC3)c(F)c2)C(=O)O1` [LINEZOLID], the MIC amounted to 0.5 µg/mL (≈ 1.48 µM) in [2]; 8 µg/mL (≈ 23.7 µM) in assay [4]; 1 µg/mL (≈ 2.96 µM) in [5]; 0.5 µg/mL (≈ 1.48 µM) in assay [6]; 1 µg/mL (≈ 2.96 µM) in [8]; 0.5 µg/mL (≈ 1.48 µM) in assay [9]. The result in assay [3], in assay [7], in assay [12], in assay [13] and in [14] was inactive.

The values are drawn from ChEMBL document CHEMBL1137699, “Synthesis, antibacterial and anticonvulsant evaluations of some cyclic enaminones” (Eur J Med Chem, 2009).
